This passage reports viability, differential viability (reversal) and inhibition results from PubChem BioAssay.

Assay [1] can be described thus: HUVEC growth inhibition – cell-based, human, primary screen (AID 575;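 active means viability at or below 30% in both replicate assays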;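 further: 100% = median of untreated cell wells with 0.1% DMSO on each plate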). The following applies: HUVEC proliferation, CellTiter-Glo luminescence, 72 h; at 10 µM; stronger effect = lower value. In short, it runs like this: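 Assay system: primary human umbilical vein endothelial cells / Buffer or medium: endothelial basal medium with 2% FBS plus growth supplements / Compound dosing: one dose, 10 µM final, 0.1% DMSO / Timing: 72 h treatment at 37 °C / Signal: CTG luminescence / Benchmarks: 32 DMSO-only cell-control wells (high), 32 MePR drug-control wells (low) per plate / Plate: collagen-coated 384-well format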
A general note: ATP-based viability assays read luminescence as a measure of living cells.

A short description of assay [2]: H69AR cell proliferation blockers – human, duplicate replicates, primary screen (AID 580).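 Further: 100% = mean luminescence of untreated wells and 0% = no signal.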 The following applies: H69AR lung tumor cells viability, ATP luminescence, 72 h; at 10 µM; stronger effect = lower value.
Assay [3] in a line: MRP1 drug-resistance reversers in H69AR cells – cell-based, doxorubicin co-treatment, pilot screen (AID 601;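 active means viability loss from added drug above about 55%, and viability with drug at most 40%, in both replicates, limit read from the data, passing the limit was not always enough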). The settings on record: CellTiter-Glo, 72 h, at 10 µM; for differential viability (reversal): stronger effect = higher value.
Assay [4] in a line: yeast transport mutant growth inhibition pilot in 384-well plates, post-Golgi transport modulator project (AID 636; in the data active means inhibition above about 31%). The settings on record: absorbance 615 nm, about 18 h, stronger effect = higher value.
Assay [5] is described as follows: growth suppression of yeast trafficking mutant, preliminary HTS, modulators of trafficking downstream of Golgi apparatus project, 1536-format plate, OD 615 nm (AID 637; in the data active means inhibition above about 30%). The following applies: yeast transport mutant growth, absorbance 615 nm, 18 h; stronger effect = higher value.
Setting [6] is: H69AR cells + 2 uM doxorubicin, measured here: viability with 2 uM doxorubicin, stronger effect = lower value.
The mark [7] stands for this setting: H69AR cells, compound alone cytotoxicity.

Active and inactive are the calls of the source.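 How the source made its calls, unless noted: active means viability at or under a set limit in both replicates, limit being median viability minus 3 SD (cut at about 48% in these data, passing the limit was not always enough); inconclusive means at or under the limit in just one replicate; inactive means at or above the limit in both replicates.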

Usually viability stands for a read-out of living cells in per cent, often relative to untreated cells. Usually inhibition stands for the drop in the measured response relative to a control, in per cent. Regarding `Cc1ccccc1NC(=O)c1ccc(NC(=O)c2ccco2)cc1`, the viability in assay [1] was 102% (inactive); in assay [2], 80.7% (inactive); in assay [3] (setting [6]), 79.4%; in assay [3] (setting [7]), 80.7%. Moreover, the differential viability (reversal) in assay [3] (H69AR cells + 2 uM doxorubicin) was 1.25% (inactive). Besides, the inhibition is -6.84% (inactive) in assay [4] and -4.6% (inactive) in assay [5].
Regarding `CCCSc1nnc(-c2ccccc2NC(=O)CC)c(=O)[nH]1`, the viability in assay [1] was 99.4% (inactive); in assay [2], 103% (inactive); in assay [3] (setting [6]), 88.1%; in assay [3] (setting [7]), 103%. In addition, in assay [3] (H69AR cells + 2 uM doxorubicin), the differential viability (reversal) was 14.4% (inactive). Moreover, the inhibition was -5.87% (inactive) in assay [4] and 3.97% (inactive) in assay [5].
Consider `Cc1ccc(NC(=O)CC2Nc3ccccc3NC2=O)cc1Cl` (stereo not given), for which the viability in assay [1] was 10.1% (active); in assay [2], 27.8% (active); in assay [3] (setting [6]) it was 44.9%; in assay [3] (setting [7]), 27.8%. Moreover, in assay [3] (H69AR cells + 2 uM doxorubicin), the differential viability (reversal) was -17.1% (inactive). Besides, the inhibition in assay [4] was -1.17% (inactive); in assay [5], -3.49% (inactive).
Regarding `CCS(=O)(=O)N1CCC(C(=O)N2CCOCC2)CC1`, the viability in assay [1] is 92.1% (inactive); in assay [2] it was 98.5% (inactive); in assay [3] (setting [6]) it was 99.6%; in assay [3] (setting [7]), 98.5%. In assay [3] (H69AR cells + 2 uM doxorubicin), the differential viability (reversal) is -1.11% (inactive). Besides, the inhibition in assay [4] was -0.52% (inactive); in assay [5], -0.16% (inactive).
As to `O=C1CN(c2ccccc2F)C(=O)CN1c1ccccc1F`, the viability in assay [1] is 112% (inactive); in assay [2], 102% (inactive); in assay [3] (setting [6]) it was 92.2%; in assay [3] (setting [7]), 102%. For the same compound, the differential viability (reversal) in assay [3] (H69AR cells + 2 uM doxorubicin) is 10.3% (inactive). Further, the inhibition is -1.97% (inactive) in assay [4] and -0.63% (inactive) in assay [5].
`CCOC(=O)CS(=O)(=O)c1nc(-c2ccccc2)cc(C(F)(F)F)n1`: the viability was 5.62% (active) in assay [1], 1.61% (active) in assay [2], 1.14% in assay [3] (setting [6]) and 1.61% in assay [3] (setting [7]). In addition, the differential viability (reversal) in assay [3] (H69AR cells + 2 uM doxorubicin) was 0.47% (inactive). Also, the inhibition was 0.39% (inactive) in assay [4] and -0.63% (inactive) in assay [5].
Regarding `O=C(NCC1CCCO1)C1CC(c2ccc(Cl)c(Cl)c2)=NO1` (stereo not given), the viability in assay [1] was 111% (inactive); in assay [2], 104% (inactive); in assay [3] (setting [6]) it was 105%; in assay [3] (setting [7]) it was 104%. Also, the differential viability (reversal) in assay [3] (H69AR cells + 2 uM doxorubicin) is -1.44% (inactive). Also, the inhibition in assay [4] is -0.13% (inactive); in assay [5], -8.1% (inactive).
`Cc1ccccc1Cn1nc(C)c(NC(=O)c2noc3c2CCCC3)c1C`: the viability in assay [1] is 75.7% (inactive); in assay [2], 97.3% (inactive); in assay [3] (setting [6]), 95%; in assay [3] (setting [7]) it was 97.3%. For the same compound, the differential viability (reversal) in assay [3] (H69AR cells + 2 uM doxorubicin) is 2.39% (inactive). Besides, the inhibition is -3.12% (inactive) in assay [4] and -10.3% (inactive) in assay [5].
With `Cc1cc(C)c(C#N)c(SCc2ccc(C#N)cc2)n1`, the viability in assay [1] was 44.7% (inactive); in assay [2], 68.5% (inactive); in assay [3] (setting [6]), 75.6%; in assay [3] (setting [7]), 68.5%. Moreover, the differential viability (reversal) in assay [3] (H69AR cells + 2 uM doxorubicin) was -7.06% (inactive). Besides, the inhibition in assay [4] is -2.27% (inactive); in assay [5] it was -2.86% (inactive).
On to `N=c1ncn(CC(O)CN2CCOCC2)c2nc(N3CCOCC3)[nH]c12` (stereo not given), for which the viability in assay [1] was 92.6% (inactive); in assay [2], 98.6% (inactive); in assay [3] (setting [6]), 86.2%; in assay [3] (setting [7]), 98.6%. Also, in assay [3] (H69AR cells + 2 uM doxorubicin), the differential viability (reversal) is 12.4% (inactive). For the same compound, the inhibition in assay [4] was 0.4% (inactive); in assay [5] it was -1.9% (inactive).
On to `O=C(CN(c1ccc(F)cc1)S(=O)(=O)c1ccc2c(c1)OCCO2)NCC1CCCO1` (stereo not given), for which the viability in assay [1] is 96.5% (inactive); in assay [2], 100% (inactive); in assay [3] (setting [6]), 87.1%; in assay [3] (setting [7]), 100%. Besides, the differential viability (reversal) in assay [3] (H69AR cells + 2 uM doxorubicin) is 13.4% (inactive). Besides, the inhibition was -3.42% (inactive) in assay [4] and 2.54% (inactive) in assay [5].
For the compound `Cc1c(O)c(CN2CCCCC2)cc2c3c(c(=O)oc12)CCC3`, the viability in assay [1] is 103% (inactive); in assay [2] it was 82.2% (inactive); in assay [3] (setting [6]) it was 82.8%; in assay [3] (setting [7]), 82.2%. Besides, the differential viability (reversal) in assay [3] (H69AR cells + 2 uM doxorubicin) is -0.59% (inactive). In addition, the figures for the inhibition in assay [4] and in assay [5] were -6.84% (inactive) and 5.08% (inactive), respectively.
With `Cc1ccc(-c2nn3c(C)nnc3s2)cc1N`, the viability in assay [1] was 83.5% (inactive); in assay [2], 94.7% (inactive); in assay [3] (setting [6]) it was 78.2%; in assay [3] (setting [7]), 94.7%. Also, the differential viability (reversal) in assay [3] (H69AR cells + 2 uM doxorubicin) was 16.5% (inactive). In addition, the values for the inhibition in assay [4] and in assay [5] were -7.47% (inactive) and 3.33% (inactive), respectively.
For `CCOc1ccc(-c2nc(C#N)c(N3CCN(C)CC3)o2)cc1`, the viability in assay [1] is 82.1% (inactive); in assay [2], 97.6% (inactive); in assay [3] (setting [6]) it was 96.7%; in assay [3] (setting [7]) it was 97.6%. For the same compound, the differential viability (reversal) in assay [3] (H69AR cells + 2 uM doxorubicin) is 0.87% (inactive). The figures for the inhibition in assay [4] and in assay [5] were -1.6% (inactive) and 11.3% (inactive), respectively.
In the case of `Cc1cc(N2C(=O)C(=O)/C(=C(/O)c3ccc(F)cc3)C2c2ccc(F)cc2)no1` (stereo not given), the viability is 78.3% (inactive) in assay [1], 91.3% (inactive) in assay [2], 87.8% in assay [3] (setting [6]) and 91.3% in assay [3] (setting [7]). The differential viability (reversal) in assay [3] (H69AR cells + 2 uM doxorubicin) was 3.5% (inactive). Moreover, the inhibition in assay [4] was -5.47% (inactive); in assay [5], 5.08% (inactive).
On to `Cc1ccc(S(=O)(=O)N2CCCC2C(=O)OCc2ccco2)cc1` (stereo not given), for which the viability in assay [1] was 96% (inactive); in assay [2] it was 77.2% (inactive); in assay [3] (setting [6]), 76.8%; in assay [3] (setting [7]), 77.2%. Also, the differential viability (reversal) in assay [3] (H69AR cells + 2 uM doxorubicin) was 0.425% (inactive). Also, the inhibition in assay [4] was -6.58% (inactive); in assay [5] it was -7.62% (inactive).
For `CC(=O)NC1=NC(=O)/C(=C/N2CCCCC2)S1`, the viability in assay [1] is 99.5% (inactive); in assay [2], 95.9% (inactive); in assay [3] (setting [6]), 90.8%; in assay [3] (setting [7]), 95.9%. Moreover, the differential viability (reversal) in assay [3] (H69AR cells + 2 uM doxorubicin) was 5.1% (inactive). In addition, the values for the inhibition in assay [4] and in assay [5] were -1.97% (inactive) and -2.22% (inactive), respectively.
For `CCC1Cc2c(nc3c4c(nc(N5CCOCC5)c(C#N)c24)NC(C)=N3)O1` (stereo not given), the viability in assay [1] is 94% (inactive); in assay [2], 88.3% (inactive); in assay [3] (setting [6]) it was 81.5%; in assay [3] (setting [7]) it was 88.3%. The differential viability (reversal) in assay [3] (H69AR cells + 2 uM doxorubicin) was 6.83% (inactive). Moreover, the inhibition in assay [4] is -2.99% (inactive); in assay [5] it was 4.76% (inactive).
For `CCN(c1ccccc1)S(=O)(=O)c1ccc(F)cc1C`, the viability in assay [1] is 86.5% (inactive); in assay [2], 90.4% (inactive); in assay [3] (setting [6]), 83.2%; in assay [3] (setting [7]) it was 90.4%. The differential viability (reversal) in assay [3] (H69AR cells + 2 uM doxorubicin) was 7.2% (inactive). Also, the figures for the inhibition in assay [4] and in assay [5] were -1.04% (inactive) and -5.71% (inactive), respectively.
Regarding `N=c1sc2ccccc2n1-c1ccccc1`, the viability in assay [1] was 102% (inactive); in assay [2], 89% (inactive); in assay [3] (setting [6]), 82.4%; in assay [3] (setting [7]), 89%. For the same compound, the differential viability (reversal) in assay [3] (H69AR cells + 2 uM doxorubicin) is 6.59% (inactive). Further, the inhibition is -3.12% (inactive) in assay [4] and 3.33% (inactive) in assay [5].
